ChEMBL document CHEMBL3352262, “Synthesis and structure-activity relationships of pteridine dione and trione monocarboxylate transporter 1 inhibitors” (J Med Chem, 2014)
Activity calls are given as the source filed them. The calls are words filed in the database; no cut-off is given here.

Experiments:
Raji = assay: Growth inhibition of human Raji cells after 96 hrs by MTT assay; format: functional, cell-based
In short: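 Human Raji Burkitt lymphoma cells were seeded at 20000/well and cultured with compound or vehicle for 4 days (96 h) in 5% CO2. MTT reagent was added for 5 h, then 2-propanol/0.04 N HCl, and absorbance was read at 570 and 630 nm. EC50 came from curve fitting.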

MCF7 [1] = assay: Growth inhibition of human MCF7 cells overexpressing MCT4 up to 10 uM after 4 days by MTT assay; format: cell-based; conditions: mcf7, 96 h
In short: (§1)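 MCF7 cells engineered to overexpress mouse MCT1 or human MCT4 were seeded at 2000/well and compound was added the next day. Cells were cultured 4 days in 5% CO2, then given MTT reagent for 5 h and solubilized with 2-propanol/0.04 N HCl. Absorbance was read at 570 and 630 nm, in triplicate. The highest concentration tested on MCF7_MCT4 cells was 10 μM.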

MCF7 [2] = assay: Growth inhibition of human MCF7 cells overexpressing MCT4 after 4 days by MTT assay; format: cell-based; conditions: MCF7, 96 h; in short: as §1
MCF7 [3] = assay: Growth inhibition of human MCF7 cells overexpressing MCT1 after 4 days by MTT assay; format: functional, cell-based; conditions: MCF7, 96 h; in short: as §1
[4] = molecular target: T1, Monocarboxylate transporter 4 (Homo sapiens) (UniProt O15427); assay: Inhibition of MCT4 (unknown origin) overexpressed in human MCF7 cells assessed as inhibition of transporter-mediated [14C]lactate transport after 10 mins by scintillation counting; format: cell-based
T1 sequence (whole entry): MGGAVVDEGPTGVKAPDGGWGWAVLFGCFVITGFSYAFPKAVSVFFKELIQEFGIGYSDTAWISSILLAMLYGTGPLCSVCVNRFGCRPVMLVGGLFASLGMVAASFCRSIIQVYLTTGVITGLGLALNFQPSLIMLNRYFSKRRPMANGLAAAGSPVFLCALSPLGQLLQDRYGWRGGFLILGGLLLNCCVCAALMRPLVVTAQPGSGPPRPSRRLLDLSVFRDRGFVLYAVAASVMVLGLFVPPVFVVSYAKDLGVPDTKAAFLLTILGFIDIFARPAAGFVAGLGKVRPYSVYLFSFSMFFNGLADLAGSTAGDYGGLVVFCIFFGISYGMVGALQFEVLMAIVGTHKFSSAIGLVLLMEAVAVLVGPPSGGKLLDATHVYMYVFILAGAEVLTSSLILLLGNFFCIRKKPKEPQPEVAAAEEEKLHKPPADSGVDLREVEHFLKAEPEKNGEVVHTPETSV

MCF7 [5] = assay: Growth inhibition of human MCF7 cells overexpressing MCT4 at 10 uM after 4 days by MTT assay; format: cell-based; conditions: mcf7, 96 h; in short: as §1

| SMILES | EC50 (Raji) [nM] | further results |
| --- | --- | --- |
| CC(C)Cn1c(=O)n(C)c(=O)c2nc(-c3c(CCCO)nnn3C)c(Cc3cccc4ccccc34)nc21 | > 10000 |  |
| CC(C)Cn1c(=O)n(C)c(=O)c2nc(SCCO)c(Cc3cccc4ccccc34)nc21 | 2850 |  |
| CC(C)Cn1c(=O)n(C)c(=O)c2nc(C(=O)NCCCO)c(Cc3cccc4ccccc34)nc21 | > 10000 |  |
| CC(C)Cn1c(=O)n(C)c(=O)c2[nH]c(=O)c(Cc3cccc4ccccc34)nc21 | > 10000 |  |
| CC(C)Cn1c(=O)n(C)c(=O)c2nc(S(=O)(=O)CCCO)c(Cc3cccc4ccccc34)nc21 | 3750 |  |
| CC(C)Cn1c(=O)n(C)c(=O)c2c1nc(Cc1cccc3ccccc13)c(=O)n2CCCCCCO | > 10000 |  |
| CC(C)Cn1c(=O)n(C)c(=O)c2nc(CCCCO)c(Cc3cccc4ccccc34)nc21 | 285 |  |
| CC(C)Cn1c(=O)n(C)c(=O)c2nc(C(=O)N(C)CCCO)c(Cc3cccc4ccccc34)nc21 | > 10000 |  |
| CC(C)Cn1c(=O)n(C)c(=O)c2nc(-c3[nH]nnc3CCCO)c(Cc3cccc4ccccc34)nc21 | 6020 |  |
| COCCCCCc1nc2c(=O)n(C)c(=O)n(CC(C)C)c2nc1Cc1cccc2ccccc12 | 5780 |  |
| CC(C)Cn1c(=O)n(C)c(=O)c2c1nc(Cc1cccc3ccccc13)c(=O)n2CCCCCO | 1420 |  |
| CC(C)Cn1c(=O)n(C)c(=O)c2nc(-c3nnn(C)c3CCCO)c(Cc3cccc4ccccc34)nc21 | > 10000 |  |
| CC(C)Cn1c(=O)n(C)c(=O)c2nc([S+]([O-])CCCO)c(Cc3cccc4ccccc34)nc21 (stereo not drawn) | 1990 |  |
| Cc1n[nH]c(C)c1Cc1nc2c(nc1CCCCCO)c(=O)n(C)c(=O)n2CC(C)C | > 10000 |  |
| CC(C)Cn1c(=O)n(C)c(=O)c2nc(CCCCCCO)c(Cc3cccc4ccccc34)nc21 | 1690 |  |

These reach a lower EC50 (Raji). Values come first.

| EC50 (Raji) [nM] | SMILES | further results |
| --- | --- | --- |
| 18 | Cc1n[nH]c(C)c1Cc1sc2c(c1C(=O)N1C[C@H](O)CO1)c(=O)n(C)c(=O)n2CC(C)C |  |
| 37 | CC(C)Cn1c(=O)n(C)c(=O)c2nc(SCCCCO)c(Cc3cccc4ccccc34)nc21 | Activity (MCF7 [1]): Non-toxic |
| 0.5 | CC(C)Cc1nn(C)c(=O)c2c(SCCCO)n(Cc3cccc4ccccc34)cc12 | EC50 (MCF7 [2]): > 10000 nM; EC50 (MCF7 [3]): 21 nM; inhibition [4]: inactive |
| 150 | CC(C)Cn1c(=O)n(C)c(=O)c2c1nc(Cc1cccc3ccccc13)c(=O)n2CCCCO |  |
| 58 | CC(C)Cn1c(=O)n(C)c(=O)c2nc(CCCCCO)c(Cc3cccc4ccccc34)nc21 | Activity (MCF7 [1]): Non-toxic |
| 151 | CC(C)Cn1c(=O)n(C)c(=O)c2nc(SCCCO)c(Cc3cccc4ccccc34)nc21 |  |
| 70 | CC(C)Cn1c(=O)n(C)c(=O)c2nc(/C=C\CCCO)c(Cc3cccc4ccccc34)nc21 | Activity (MCF7 [5]): Toxic |
